pEC50, pIC50: −log10 of the molar value.
Columns and labels:
Human alphaherpesvirus 1 = test: Antiviral activity against Herpes simplex virus 1 KOS infected in human HEL cells assessed as inhibition of virus-induced cytopathicity; format: functional, organism-based; conditions: Human alphaherpesvirus 1, KOS
How it was run: (§1)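 Confluent monolayers (HEL for HSV-1 KOS and HSV-2 G; CRFK for feline herpes virus) in 96-well plates inoculated with 100 CCID50 of virus in presence of varying compound concentrations (100, 20, 4, … μM). Cytopathicity scored when complete in untreated infected controls; EC50 = concentration inhibiting virus-induced cytopathicity by 50%.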

HeLa = test: Cytostatic activity against human HeLa cells after 3 days by coulter ZI particle counting analysis; format: functional, cell-based; conditions: 72 h
How it was run: (§2)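 Cells seeded in 96-well plates and grown with or without serial dilutions of compound, 2 days for L1210 and 3 days for CEM and HeLa. IC50 taken as concentration inhibiting cell proliferation by 50%.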

Felid alphaherpesvirus 1 = test: Antiviral activity against Feline herpesvirus infected in cat CRFK cells assessed as inhibition of virus-induced cytopathicity; format: functional, organism-based; conditions: Felid alphaherpesvirus 1, CRFK; how it was run: as §1
L1210 = test: Cytostatic activity against mouse L1210 cells after 2 days by coulter ZI particle counting analysis; format: functional, cell-based; conditions: L1210, 48 h; how it was run: as §2
Human alphaherpesvirus 2 = test: Antiviral activity against Herpes simplex virus 2 G infected in human HEL cells assessed as inhibition of virus-induced cytopathicity; format: functional, organism-based; conditions: Human alphaherpesvirus 2, strain G; how it was run: as §1
CCRF-CEM = test: Cytostatic activity against human CEM cells after 3 days by coulter ZI particle counting analysis; format: functional, cell-based; conditions: 72 h; how it was run: as §2

Compound | pEC50 (Human alphaherpesvirus 1) | pIC50 (HeLa) | pEC50 (Felid alphaherpesvirus 1) | pIC50 (L1210) | pEC50 (Human alphaherpesvirus 2) | pIC50 (CCRF-CEM)
CCOP(=O)(CCCn1cc(Cn2c(=O)n(C(=O)c3ccccc3)c(=O)c3ccccc32)nn1)OCC | 4.77 | 3.89 | 4.62 | < 3.70 | 4.77 | 4.36
CCOP(=O)(CCCn1cc(Cn2ccc(=O)n(C(=O)c3ccccc3)c2=O)nn1)OCC | < 3.70 | < 3.70 | < 3.70 | < 3.70 | < 3.70 | < 3.70

From ChEMBL document CHEMBL3085765, “The synthesis, antiviral, cytostatic and cytotoxic evaluation of a new series of acyclonucleotide analogues with a 1,2,3-triazole linker” (Eur J Med Chem, 2013)
